Laboratory results reported in PMC11929827 (Scientific Reports, 2025).
Entries after “also recorded” stand apart in the source; their conditions may differ. Values belong to the compound of their own block, whether it stands above or below them.

Columns and labels:
[1] = biological target: α-Glucosidase (derived from Saccharomyces cerevisiae; EC3.2.1.20) (Saccharomyces cerevisiae, UniProt P53341); test: In vitro α-glucosidase inhibitory study; format: biochemical
[2] = biological target: T1, α-glucosidase (Saccharomyces cerevisiae, UniProt P53341); conditions: read-out: α-glucosidase IC50; Fig. 1; cited from earlier work
[3] = biological target: T1, α-glucosidase; test: Kinetic studies of α-glucosidase; format: biochemical
[4] = biological target: T1, α-glucosidase; test: Fluorescence spectroscopy measurements; format: binding; conditions: 0–500 nM, excitation 280 nm, phosphate buffer pH 6.8
Outline: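 Fixed amount of yeast α-glucosidase in 3.0 ml with test compound at 0–500 nM, equilibrated 10 min. Steady-state emission spectra recorded 300–500 nm with excitation at 280 nm in a 1.0 cm quartz cell. Buffer-only spectra without enzyme subtracted as background.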

[5] = biological target: T1, α-glucosidase; test: Thermodynamic analysis of the binding of compound 8g to α-glucosidase
Outline: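 Fluorescence intensity of yeast α-glucosidase at 340 nm followed over 298–338 K, with or without test compound (pH 6.8), under a two-state N↔U model. Denatured fraction, apparent K and ΔG° = −RT ln K were calculated, then fitted to the integrated Gibbs–Helmholtz equation (ΔCp 11.6 kJ/mol K). This gave Tm (half-denatured), ΔH°m and ΔS°m, with ΔH = TmΔS.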

[6] = test system: male Wistar rats; test: In vivo hypoglycemic activity assay; parameters: species or system rat; conditions: for blood glucose effect (area under curve) vs negative control: sucrose 7.5 g/kg, one-way ANOVA
Outline: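 Sucrose 7.5 g/kg was given 30 min later. Tail-vein glucose measured by glucometer at 0, 30, 45, 60 and 120 min. Area under curve compared by one-way ANOVA; mean ± SD.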

[7] = cited from earlier work
[8] = test system: normal cell lines; conditions: cited from earlier work
[9] = biological target: T1, α-glucosidase; conditions: kinetic studies; cited from earlier work

Chain of α-Glucosidase (derived from Saccharomyces cerevisiae; EC3.2.1.20) (P53341 whole entry): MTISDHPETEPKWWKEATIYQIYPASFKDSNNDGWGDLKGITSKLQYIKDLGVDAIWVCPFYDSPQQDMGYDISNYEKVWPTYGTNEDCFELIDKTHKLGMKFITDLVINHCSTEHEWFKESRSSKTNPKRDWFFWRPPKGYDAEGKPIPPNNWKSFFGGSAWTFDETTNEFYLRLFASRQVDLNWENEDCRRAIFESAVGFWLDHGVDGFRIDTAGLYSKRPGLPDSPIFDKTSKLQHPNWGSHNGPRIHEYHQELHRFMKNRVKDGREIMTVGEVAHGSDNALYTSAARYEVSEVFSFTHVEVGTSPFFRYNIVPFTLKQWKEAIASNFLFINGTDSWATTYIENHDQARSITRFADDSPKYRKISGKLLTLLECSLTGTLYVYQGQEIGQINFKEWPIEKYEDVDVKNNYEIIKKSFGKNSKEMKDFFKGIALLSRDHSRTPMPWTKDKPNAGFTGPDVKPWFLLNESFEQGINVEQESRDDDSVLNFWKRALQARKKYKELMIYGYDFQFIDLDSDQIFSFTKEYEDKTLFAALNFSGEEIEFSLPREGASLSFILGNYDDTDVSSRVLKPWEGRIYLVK
T1 sequence (P53341 whole entry): as above

- IC50 [1]: 53.9 ± 1.2 µM
SMILES: O=C(NN=CC(O)C(O)C(O)C(O)CO)c1cc(-c2ccccc2F)[nH]n1 (stereo not drawn) [Compound 8b, 5-(2-Fluorophenyl)-N’-(2,3,4,5,6-pentahydroxyhexylidene)−1H-pyrazole-3-carbohydrazide]

- IC50 [1]: 80.5 ± 0.7 µM
SMILES: O=C(NN=CC(O)C(O)C(O)C(O)CO)c1cc(-c2ccc([N+](=O)[O-])cc2)[nH]n1 (stereo not drawn) [Compound 8h, 5-(4-Nitrophenyl)-N’-(2,3,4,5,6-pentahydroxyhexylidene)−1H-pyrazole-3-carbohydrazide]

SMILES: O=C(NNC1OC(CO)C(O)C(O)C1O)c1cc(-c2ccccc2)on1 (stereo not drawn) [H, 5-phenyl-N’-(3,4,5-trihydroxy-6-(hydroxymethyl)tetrahydro-2H-pyran-2-yl)isoxazole-3-carbohydrazide]
- IC50 [2]: 292 µM

- IC50 [1]: 0.5 µM
- inhibition of α-glucosidase, times more potently than acarbose ([1]; relative to acarbose): 1500 times
- Ki [3]: 0.46 µM
- fluorescence intensity of α-glucosidase [4]: increased intensity
- shift in the emission wavelength (λmax 340 nm) [4]: did not show significant shift
- Tm of α-glucosidase ([5]; 60 nM compound): 314 K
- ΔSm° of α-glucosidase denaturation ([5]; 60 nM compound): 328.6 J mol^−1 K^−1
- Tm of α-glucosidase ([5]; 250 nM compound): 309 K
- ΔSm° of α-glucosidase denaturation ([5]; 250 nM compound): 466.9 J mol^−1 K^−1
- Tm of α-glucosidase ([5]; 500 nM compound): 304 K
- ΔHm° of α-glucosidase denaturation ([5]; 500 nM compound): 37.55 kcal/mol
- ΔSm° of α-glucosidase denaturation ([5]; 500 nM compound): 516.4 J mol^−1 K^−1
SMILES: O=C(NN=CC(O)C(O)C(O)C(O)CO)c1cc(-c2ccc(Cl)cc2Cl)[nH]n1 (stereo not drawn) [Compound 8g, 5-(2,4-Dichlorophenyl)-N’-(2,3,4,5,6-pentahydroxyhexylidene)−1H-pyrazole-3-carbohydrazide]
- type of inhibition ([3]; Lineweaver-Burk plot: Km increased, Vmax unchanged): competitive manner; also recorded: competitive inhibitor
- blood sugar levels in rats ([6]; doses comparable to acarbose): capable of lowering blood sugar levels; also recorded: effectively reduced
- blood glucose effect (area under curve) vs negative control ([6]; rat, oral 2.5 mg/kg): did not significantly differ
- blood glucose effect (area under curve) vs negative control ([6]; rat, oral 5 mg/kg, p-value < 0.05): significantly different
- blood glucose effect (area under curve) vs negative control ([6]; rat, oral 10 mg/kg, p-value < 0.05): significantly different
- effectiveness of 5 and 10 mg/kg doses vs each other and vs acarbose (5 mg/kg) ([6]; rat, oral, sucrose tolerance test): did not significantly differ

- IC50 [1]: 4.2 ± 0.1 µM
SMILES: O=C(NN=CC(O)C(O)C(O)C(O)CO)c1cc(-c2ccccc2Cl)[nH]n1 (stereo not drawn) [Compound 8c, 5-(2-Chlorophenyl)-N’-(2,3,4,5,6-pentahydroxyhexylidene)−1H-pyrazole-3-carbohydrazide]

- IC50 [1]: 12.1 ± 0.5 µM
SMILES: Cc1cccc(-c2cc(C(=O)NN=CC(O)C(O)C(O)C(O)CO)n[nH]2)c1 (stereo not drawn) [Compound 8i, N’-(2,3,4,5,6-Pentahydroxyhexylidene)−5-(m-tolyl)−1H-pyrazole-3-carbohydrazide]

- IC50 [1]: 2.3 µM
SMILES: COc1cccc(-c2cc(C(=O)NN=CC(O)C(O)C(O)C(O)CO)n[nH]2)c1 (stereo not drawn) [Compound 8k, 5-(3-Methoxyphenyl)-N’-(2,3,4,5,6-pentahydroxyhexylidene)−1H-pyrazole-3-carbohydrazide]

- IC50 [1]: 1.2 µM
SMILES: O=C(NN=CC(O)C(O)C(O)C(O)CO)c1cc(-c2ccccc2)[nH]n1 (stereo not drawn) [Compound 8a, N’-(2,3,4,5,6-Pentahydroxyhexylidene)−5-phenyl-1H-pyrazole-3-carbohydrazide]

SMILES: COc1ccc(/C=C/c2cc(O)cc(OC3OC(CO)C(O)C(O)C3O)c2)cc1O (stereo not drawn) [F, 2-(3-hydroxy-5-((E)−3-hydroxy-4-methoxystyryl)phenoxy)−6-(hydroxymethyl)tetrahydro-2H-pyran-3,4,5-triol]
- bioavailability [7]: very low
- toxic effects [7]: no toxic effects

- IC50 [1]: 60.6 ± 1 µM
SMILES: O=C(NN=CC(O)C(O)C(O)C(O)CO)c1cc(-c2ccc(F)cc2)[nH]n1 (stereo not drawn) [Compound 8d, 5-(4-Fluorophenyl)-N’-(2,3,4,5,6-pentahydroxyhexylidene)−1H-pyrazole-3-carbohydrazide]

SMILES: O=C(NN=Cc1cn(-c2ccccc2)nc1-c1ccc([N+](=O)[O-])cc1)c1cc2ccccc2o1 [B, N’-((3-(4-nitrophenyl)−1-phenyl-1H-pyrazol-4-yl)methylene)benzofuran-2-carbohydrazide]
- cytotoxicity to normal cell lines [8]: non-toxic

- IC50 [1]: 1 µM
SMILES: O=C(NN=CC(O)C(O)C(O)C(O)CO)c1cc(-c2ccc(Cl)cc2)[nH]n1 (stereo not drawn) [Compound 8e, 5-(4-Chlorophenyl)-N’-(2,3,4,5,6-pentahydroxyhexylidene)−1H-pyrazole-3-carbohydrazide]

- IC50 [1]: 2.3 µM
SMILES: COc1ccc(-c2cc(C(=O)NN=CC(O)C(O)C(O)C(O)CO)n[nH]2)cc1 (stereo not drawn) [Compound 8l, 5-(4-Methoxyphenyl)-N’-(2,3,4,5,6-pentahydroxyhexylidene)−1H-pyrazole-3-carbohydrazide]

- IC50 [1]: 36.4 ± 0.2 µM
SMILES: Cc1ccc(-c2cc(C(=O)NN=CC(O)C(O)C(O)C(O)CO)n[nH]2)cc1 (stereo not drawn) [Compound 8j, N’-(2,3,4,5,6-Pentahydroxyhexylidene)−5-(p-tolyl)−1H-pyrazole-3-carbohydrazide]

- IC50 [1]: 35.2 ± 0.5 µM
SMILES: O=C(NN=CC(O)C(O)C(O)C(O)CO)c1cc(-c2ccc(Br)cc2)[nH]n1 (stereo not drawn) [Compound 8f, 5-(4-Bromophenyl)-N’-(2,3,4,5,6-pentahydroxyhexylidene)−1H-pyrazole-3-carbohydrazide]

SMILES: O=C(Cn1c(-c2ccc(Cl)cc2)nc2ccccc2c1=O)NN=Cc1cn(-c2ccccc2)nc1-c1ccc(Br)cc1 [E, N’-((3-(4-bromophenyl)−1-phenyl-1H-pyrazol-4-yl)methylene)−2-(2-(4-chlorophenyl)−4-oxoquinazolin-3(4H)-yl)acetohydrazide]
- IC50 [2]: 60.5 µM
- mechanism of α-glucosidase inhibition [9]: competitive mechanism

- IC50 [1]: 438.6 ± 0.1 µM
SMILES: COc1ccc(-c2cc(C(=O)NN=CC(O)C(O)C(O)C(O)CO)n[nH]2)cc1OC (stereo not drawn) [Compound 8m, 5-(3,4-Dimethoxyphenyl)-N’-(2,3,4,5,6-pentahydroxyhexylidene)−1H-pyrazole-3-carbohydrazide]
